Tests used:
[1] = system: P388; test: Concentration for inhibiting the growth of P-388 cells by 50% over 3 days was determined; assay type: functional; settings: Mus musculus, P388, 72 h; read-out: ID50 (the source's name)
Summary of the method: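 Cytotoxicity was measured against cultured murine leukemia cells, P-388 and L1210, over 3 days of continuous drug exposure. Culture and drug-addition conditions follow an earlier report. The value is the drug concentration that inhibits growth by 50% over the 3 days.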

[2] = system: P388; test: animal or person; settings: Mus musculus, P388, ip
[3] = system: Nucleic Acid; test: […] association constant for DNA binding to poly (dA.dT); assay type: nucleic-acid assay
Summary of the method: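 Association constant for binding to the synthetic polynucleotide poly(dA-dT). Measured by a method described in earlier work.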

[4] = system: L1210; test: Concentration for inhibiting the growth of L1210 cells by 50% over 3 days was determined; assay type: functional; settings: Mus musculus, L1210, 72 h; read-out: ID50 (the source's name)
[5] = system: P388; test: Percentage increase in life span was measured for P-388 cells […] after intraperitoneal administration of a dose of 33 mg/kg; assay type: functional; settings: Mus musculus, P388, ip
Summary of the method: (§1)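 Mice received 10⁶ P-388 leukemia cells ip. Drug in 0.1 mL of 30% aqueous ethanol was injected ip on days 1, 5 and 9. Doses ran from a toxic level downward at 0.67-fold intervals, with 6 mice per group and 20–30 controls. The percentage increase in mean survival time over controls was taken at the optimal dose. ILS below 20% was treated as nonsignificant.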

[6] = system: P388; test: Percentage increase in life span was measured for P-388 cells […] after intraperitoneal administration of a dose of 50 mg/kg; assay type: functional; settings: Mus musculus, P388, ip; summary of the method: as §1
[7] = system: P388; test: Percentage increase in life span was measured for P-388 cells […] after intraperitoneal administration of a dose of 30 mg/kg; assay type: functional; settings: Mus musculus, P388, ip; summary of the method: as §1
[8] = system: P388; test: Percentage increase in life span was measured for P-388 cells […] after intraperitoneal administration of a dose of 190 mg/kg; assay type: functional; settings: Mus musculus, P388, ip; summary of the method: as §1
[9] = system: P388; test: Percentage increase in life span was measured for P-388 cells […] after intraperitoneal administration of a dose of 150 mg/kg; assay type: functional; settings: Mus musculus, P388, ip; summary of the method: as §1
[10] = system: P388; test: Percentage increase in life span was measured for P-388 cells […] after intraperitoneal administration of a dose of 8.9 mg/kg; assay type: functional; settings: Mus musculus, P388, ip; summary of the method: as §1
[11] = system: P388; test: Percentage increase in life span was measured for P-388 cells […] after intraperitoneal administration of a dose of 110 mg/kg; assay type: functional; settings: Mus musculus, P388, ip; summary of the method: as §1
[12] = system: P388; test: Percentage increase in life span was measured for P-388 cells […] after intraperitoneal administration of a dose of 66 mg/kg; assay type: functional; settings: Mus musculus, P388, ip; summary of the method: as §1
[13] = system: P388; test: Percentage increase in life span was measured for P-388 cells […] after intraperitoneal administration of a dose of 330 mg/kg; assay type: functional; settings: Mus musculus, P388, ip; summary of the method: as §1
[14] = system: P388; test: Percentage increase in life span was measured for P-388 cells […] after intraperitoneal administration of a dose of 250 mg/kg; assay type: functional; settings: Mus musculus, P388, ip; summary of the method: as §1
[15] = system: P388; test: Percentage increase in life span was measured for P-388 cells […] after intraperitoneal administration of a dose of 125 mg/kg; assay type: functional; settings: Mus musculus, P388, ip; summary of the method: as §1
[16] = system: P388; test: Percentage increase in life span was measured for P-388 cells […] after intraperitoneal administration of a dose of 65 mg/kg; assay type: functional; settings: Mus musculus, P388, ip; summary of the method: as §1

SMILES | IC50 [1] [nM] | Log K [3] | IC50 [4] [nM] | further results
COc1cc(NS(C)(=O)=O)ccc1Nc1c2ccccc2nc2ccccc12 [AMSACRINE] | 30 | 5.57 |  | ILS at 13.3 mg/kg [2]: 78%
COP(=O)(Nc1ccc(Nc2c3ccccc3nc3ccccc23)cc1)OC | 10 | 6.26 | 15 | ILS at 33 mg/kg [5]: 74%
NP(=O)(O)Nc1ccc(Nc2c3ccccc3nc3ccccc23)cc1 | 2800 | 4.83 | 1800 | 
CN(C)P(=O)(Nc1ccc(Nc2c3ccccc3nc3ccccc23)cc1)N(C)C | 1300 | 6.08 | 1500 | ILS at 50 mg/kg [6]: 29%
O=P1(Nc2ccc(Nc3c4ccccc4nc4ccccc34)cc2)OCCO1 | 110 | 6.52 | 180 | ILS at 30 mg/kg [7]: 54%
COC(=O)Nc1ccc(Nc2c3ccccc3nc3ccccc23)cc1 | 26 |  | 60 | ILS at 30 mg/kg [7]: 98%
COP(=O)(NC(=O)c1ccc(Nc2c3ccccc3nc3ccccc23)cc1)OC | 4800 | 5.56 | > 35 | ILS at 190 mg/kg [8]: 12%
COP(=O)(O)Nc1ccc(Nc2c3ccccc3nc3ccccc23)cc1 | 4000 | 5.37 | 2000 | 
CS(=O)(=O)Nc1ccc(Nc2c3ccccc3nc3ccccc23)cc1 | 40 |  | 35 | ILS at 150 mg/kg [9]: 93%
O=P1(Nc2ccc(Nc3c4ccccc4nc4ccccc34)cc2)NCCCO1 (stereo unspecified) | 450 | 6.58 | 800 | ILS at 50 mg/kg [6]: 9%
COc1cc(NP(=O)(OC)OC)ccc1Nc1c2ccccc2nc2ccccc12 | 36 | 5.64 | 70 | ILS at 8.9 mg/kg [10]: 67%
CNC(=O)Nc1ccc(Nc2c3ccccc3nc3ccccc23)cc1 | 86 |  | 100 | ILS at 30 mg/kg [7]: 53%
CCOP(=O)(Nc1ccc(Nc2c3ccccc3nc3ccccc23)cc1)OCC | 200 | 6.47 | 230 | ILS at 110 mg/kg [11]: 28%
CS(=O)(=O)Nc1cccc(Nc2c3ccccc3nc3ccccc23)c1 | 90 |  | 110 | ILS at 66 mg/kg [12]: 53%
CS(=O)(=O)Cc1ccc(Nc2c3ccccc3nc3ccccc23)cc1 | 270 | 5.76 | 250 | ILS at 330 mg/kg [13]: 49%
CC(=O)Nc1ccc(Nc2c3ccccc3nc3ccccc23)cc1 | 54 |  | 100 | ILS at 30 mg/kg [7]: 57%
COP(=O)(Nc1cccc(Nc2c3ccccc3nc3ccccc23)c1)OC | 1400 | 5.66 | 1800 | ILS at 250 mg/kg [14]: 34%
COP(=O)(Cc1ccc(Nc2c3ccccc3nc3ccccc23)cc1)OC | 1400 | 5.67 | 670 | ILS at 125 mg/kg [15]: 2%
O=P1(Nc2ccc(Nc3c4ccccc4nc4ccccc34)cc2)OCCCO1 | 50 | 6.78 | 110 | ILS at 30 mg/kg [7]: 47%
CP(C)(=O)Nc1ccc(Nc2c3ccccc3nc3ccccc23)cc1 | 1000 | 6.81 | 1300 | ILS at 65 mg/kg [16]: 18%
CNP(=O)(NC)Nc1ccc(Nc2c3ccccc3nc3ccccc23)cc1 | 2000 | 6.84 | 2500 | ILS at 50 mg/kg [6]: 11%

Reference: ChEMBL document CHEMBL1121956, “Potential antitumor agents. 37. Organophosphorus derivatives of 9-anilinoacridine” (1982)
